Screening results (PubChem BioAssay)
A selection: hits, their analogues and other compounds. The true share with any hit is near 2.9%.
SENP1 FRET inh: blocks the human SENP1 SUMO protease catalytic domain | Q9P0U3 | recombinant SENP1 catalytic domain, CyPet-SUMO1-YPet FRET cleavage | inhibition, % at 10 µM | hit rate 0.21% among 360,000 | AID 624204;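 active = inhibition at least 30% at 10 µM, raw YFP signal under a set limit, fluorescence ratio 0.5 to 1.5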
Target sequence (Q9P0U3 419-644 limits assumed): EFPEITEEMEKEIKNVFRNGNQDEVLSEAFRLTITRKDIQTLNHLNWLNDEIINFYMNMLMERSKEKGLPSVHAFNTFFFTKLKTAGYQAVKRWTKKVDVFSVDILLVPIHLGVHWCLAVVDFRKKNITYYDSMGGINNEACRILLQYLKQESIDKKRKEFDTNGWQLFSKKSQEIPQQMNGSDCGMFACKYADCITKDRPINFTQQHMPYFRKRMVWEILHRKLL
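Material: hSENP1 catalytic domain, recombinant; medium: Tris pH 8 with BME, BSA, NP40 and catalase; compound: single concentration of 10 µM compound, 0.5% DMSO final; technique: FRET read of cyan and yellow fluorescence; timing: 50 min enzyme reaction, room temperature, light-protected; reagent: SFCypet-SUMO1-SFYpet substrate at 25 nM; control set: no-enzyme low, enzyme-DMSO high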
SENP6 block: blocks the human protease SENP6. Q9GZR1. Recombinant SENP6 catalytic domain, aminoluciferin luminescence. inhibition, % at 10 µM. hit rate 1.8% among 330,000. AID 2599;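 active = inhibition above about 50% at the single tested dose, limit read from the data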
Target sequence (Q9GZR1 628-1112 limits assumed): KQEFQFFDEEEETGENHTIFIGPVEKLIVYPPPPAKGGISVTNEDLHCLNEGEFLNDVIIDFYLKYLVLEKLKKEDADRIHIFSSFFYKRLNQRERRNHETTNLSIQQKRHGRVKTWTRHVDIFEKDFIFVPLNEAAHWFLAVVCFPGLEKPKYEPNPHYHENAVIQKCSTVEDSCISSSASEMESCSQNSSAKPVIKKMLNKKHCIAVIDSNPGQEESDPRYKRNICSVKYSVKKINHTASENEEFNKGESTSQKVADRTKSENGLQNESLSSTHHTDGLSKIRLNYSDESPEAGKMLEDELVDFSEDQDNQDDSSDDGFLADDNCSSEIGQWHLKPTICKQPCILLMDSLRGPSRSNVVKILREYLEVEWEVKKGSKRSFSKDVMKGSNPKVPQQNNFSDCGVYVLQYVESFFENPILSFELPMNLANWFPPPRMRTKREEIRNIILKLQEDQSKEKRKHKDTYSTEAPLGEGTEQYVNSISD
SENP8 block-1: blocks human SENP8 cleavage of Nedd8 substrate; Q96LD8; recombinant SENP8, Nedd8 substrate fluorescence; inhibition, % at 20 µM; hit rate 0.64% among 360,000; in the data active = inhibition mostly above about 40%, no sharp cut-off; inactive = mostly below about 27%
HSP90 inh: blocks HSP90-mediated luciferase refolding in reticulocyte lysate; hit rate 0.91% among 290,000; AID 1789; inhibition, % at 5.6 µM; Rabbit reticulocyte lysate, luciferase refolding luminescence, 3 h;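 active = inhibition above the screen-wide mean plus 3 SD, computed separately per campaign, cut at about 16% in these data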;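 also: inhibitors lower the luminescence because luciferase stays unfolded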
SENP8 block-2: SENP8 protease inhibition | Q96LD8 | purified SENP8, Z-RLRGG-aminoluciferin cleavage, luminescence | inhibition, % at 10 µM | hit rate 1.2% among 330,000 | AID 2540; in the data active = inhibition above about 50%
SENP7 inh: SENP7 protease inhibition; Q9BQF6; recombinant SENP7, Z-RLRGG-aminoluciferin luminescence, 40 min; inhibition, % at 5 µM; hit rate 1.5% among 330,000; AID 434973;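 active = inhibition above about 50% at the single test dose, limit read from the data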
SENP8 conf: confirmation of human SENP8 protease inhibitors; shares compounds with SENP7 inh; Recombinant SENP8, Z-RLRGG-aminoluciferin luminescence, 60 min; inhibition, % at 12.5 µM; hit rate 40% among 6,200; AID 488912;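 active = mean inhibition across replicates above about 50%, limit read from the data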
SENP6 confirm: human SENP6 inhibition, confirmed; inhibition, % at 12.5 µM; shares compounds with SENP7 inh; hit rate 58% among 6,200; AID 488915; recombinant SENP6, Z-RLRGG-aminoluciferin luminescence
SENP7 confirm: confirmation of human SENP7 protease inhibitors; hit rate 69% among 6,200; inhibition, % at 12.5 µM; shares compounds with SENP7 inh; recombinant SENP7, Z-RLRGG-aminoluciferin luminescence, 40 min
Casp3 select: inhibits human caspase-3 in SENP selectivity test. shares compounds with SENP7 inh. purified caspase-3, Z-DEVD-aminoluciferin luminescence, 60 min. inhibition, % at 12.5 µM. hit rate 60% among 6,200. AID 488918;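 active = mean inhibition above about 50%, limit read from the data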
SENP luc ctr: counter-screen for SENP inhibitors: luminescence interference; shares compounds with SENP7 inh; Pre-incubated SENP8/Z-RLRGG-aminoluciferin, luciferase luminescence interference; inhibition, % at 12.5 µM; hit rate 39% among 6,200;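 active = mean inhibition above about 50% when retested at one dose, limit read from the data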
Each line names hits and unclear results; the compound was inactive in the other large screens (follow-up assays come after a bar, where shown).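 The calls were made as follows, unless noted: active = mean inhibition above about 50% in the one-dose retest (limit read from the data); inactive = the rest.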

O=C(c1cc(-c2ccc(Br)cc2)on1)N1CCCC1	SENP6 block 55 | SENP8 conf inactive | SENP6 confirm inactive | SENP7 confirm inactive | Casp3 select inactive | SENP luc ctr inactive
COc1ccc(Cl)cc1NC(=O)c1[nH]c(C)c(C(C)=O)c1C	none
Cc1c(-c2ccc(Br)cc2)nc2ccccn12	SENP6 block 95.6, SENP8 block-2 87.9, SENP7 inh 89.9 | SENP8 conf inactive | SENP6 confirm 88.5 | SENP7 confirm 99.6 | Casp3 select 88.0 | SENP luc ctr 88.6
CC(C)Cc1nnc(NC(=O)CCC(=O)NC2CCCCCC2)s1	none
O=C(/C=C/c1ccco1)Nc1ccc(N2CCCC2)cc1	SENP6 block 63.1, SENP7 inh 68.1 | SENP8 conf inactive | SENP6 confirm inactive | SENP7 confirm 56.9 | Casp3 select inactive | SENP luc ctr inactive
S=C(Nc1ccc(Cl)cc1)c1nc2ccccc2s1	SENP7 inh 57.3 | SENP8 conf inactive | SENP6 confirm inactive | SENP7 confirm inactive | Casp3 select inactive | SENP luc ctr inactive
CC1=NN(C(N)=S)C(=O)C1N=Nc1cccc([N+](=O)[O-])c1 (centres undefined)	SENP6 block 83, SENP8 block-2 80, SENP7 inh 76 | SENP8 conf inactive | SENP6 confirm inactive | SENP7 confirm inactive | Casp3 select inactive | SENP luc ctr inactive
OC[C@H]1O[C@H](c2nc(-c3nc(-c4cccs4)no3)cs2)C[C@@H]1O	none (no result: SENP6 block, HSP90 inh, SENP8 block-2, SENP7 inh)
c1ccc2sc(Nc3nc4cc5c(cc4s3)OCO5)nc2c1	SENP7 inh 63.7 | SENP8 conf inactive | SENP6 confirm inactive | SENP7 confirm inactive | Casp3 select inactive | SENP luc ctr inactive
Cc1ccc(S(=O)(=O)N(C)C)cc1-n1c(SCC(=O)Nc2ccccc2)nc2ccccc2c1=O	SENP6 block 50 | SENP8 conf inactive | SENP6 confirm inactive | SENP7 confirm inactive | Casp3 select inactive | SENP luc ctr inactive
NC(=O)c1ccsc1NC(=O)CCc1ccccc1	none
Cc1nc2ccccc2c2c1C(=O)N(c1cccc(C(=O)O)c1)C2=O	none
COc1ccc(C(=O)Nc2nnc(-c3ccco3)s2)cc1	SENP6 block 88, SENP8 block-2 78, SENP7 inh 95 | SENP8 conf inactive | SENP6 confirm inactive | SENP7 confirm inactive | Casp3 select inactive | SENP luc ctr inactive
Clc1nccnc1N/N=C/c1ccc(Br)cc1	SENP6 block 96, SENP8 block-2 94, SENP7 inh 98 | SENP8 conf 97 | SENP6 confirm 98 | SENP7 confirm 102 | Casp3 select 97 | SENP luc ctr 96
CCCC[n+]1ccc(-c2nc3ccc([N+](=O)[O-])cc3[nH]2)cc1	none
O=C(Nc1ccn(Cc2ccccc2F)n1)c1ccc(COc2cccc(Br)c2)cc1	SENP6 block 96.9, SENP8 block-2 87.7 | SENP8 conf inactive | SENP6 confirm 90.5 | SENP7 confirm 102.6 | Casp3 select 56.3 | SENP luc ctr 96.9
CC(=O)c1ccc(S(=O)(=O)NCC(=O)N2CCN(C/C=C/c3ccccc3)CC2)cc1	none (no result: HSP90 inh)
Cc1cnc(NC(=O)c2sc3ccccc3c2Cl)s1	SENP6 block 80, SENP8 block-2 66, SENP7 inh 84 | SENP8 conf inactive | SENP6 confirm inactive | SENP7 confirm 53 | Casp3 select inactive | SENP luc ctr inactive
Cc1cccc(C(=O)Nc2cccc(C(=O)N/N=C/c3ccc4c(c3)OCO4)c2)c1	SENP6 block 50.5 | SENP8 conf 57.5 | SENP6 confirm inactive | SENP7 confirm inactive | Casp3 select inactive | SENP luc ctr inactive
Cc1ccc(NC(=O)CS(=O)CC(=O)NC23CC4CC(CC(C4)C2)C3)cc1 (centres undefined)	none
COc1ccc(C(=O)Oc2ccc(/C=N/O)cc2)cc1	SENP6 block 79, SENP8 block-2 53, SENP7 inh 61 | SENP8 conf 67 | SENP6 confirm 67 | SENP7 confirm 90 | Casp3 select 73 | SENP luc ctr inactive
CN1CCN(c2ccc(NC(=O)c3cccs3)cc2)CC1	SENP6 block 54 | SENP8 conf inactive | SENP6 confirm inactive | SENP7 confirm 72 | Casp3 select 82 | SENP luc ctr inactive
Cc1ccc(NC(=O)c2cccc3cccnc23)cc1	SENP6 block 54 | SENP8 conf 50 | SENP6 confirm inactive | SENP7 confirm 72 | Casp3 select inactive | SENP luc ctr inactive
Cc1csc(NC(=O)c2ccc3ccccc3n2)n1	SENP6 block 83, SENP8 block-2 75, SENP7 inh 80 | SENP8 conf inactive | SENP6 confirm 82 | SENP7 confirm 95 | Casp3 select inactive | SENP luc ctr inactive
Cn1c(Nc2ccc(F)cc2)nc2ccccc21	none
CCOc1ccc(OCCC(=O)OCC(=O)NC2CCCC2)cc1	none (no result: HSP90 inh)
CCOc1ccc(N(C(C)C(=O)Nc2ccc(OC)cc2)S(C)(=O)=O)cc1 (centres undefined)	SENP7 inh 71 | SENP8 conf inactive | SENP6 confirm inactive | SENP7 confirm inactive | Casp3 select inactive | SENP luc ctr inactive
O=C(Nc1ccccc1)c1ccc(Br)o1	none
CCCCCCSC1=C(C#N)C(=O)NC2(CCCCC2)S1	SENP8 block-2 59 | SENP8 conf inactive | SENP6 confirm 87 | SENP7 confirm 94 | Casp3 select inactive | SENP luc ctr 88
O=C(Nc1nnc(Cc2ccccc2F)s1)Nc1ccccc1F	SENP7 inh 85.4 | SENP8 conf inactive | SENP6 confirm inactive | SENP7 confirm inactive | Casp3 select inactive | SENP luc ctr inactive
Cc1cccc(OC(=O)c2cccnc2)c1C	none
CCOc1[nH]n(-c2ccccc2)c(=O)c1C=Nc1ccc(C)cc1	none
COC(=O)c1ccc(C(=O)Nc2nc3cc(N)c(C)cc3s2)cc1	none
CC(C)C[C@@H](CN1CCC[C@H]1CN1C(=O)C(=O)NC[C@@H]1Cc1ccc(O)cc1)N1C[C@H](Cc2ccc(O)cc2)N(CC2CCCCCC2)C(=O)C1=O	none (no result: SENP6 block, HSP90 inh, SENP8 block-2, SENP7 inh)
O=C(CN1C(=O)NC2(CCCC2)C1=O)Nc1nc(-c2ccccc2)cs1	none (no result: HSP90 inh)
CCOc1cc(C2CC(=O)NC(SCC)=C2C#N)ccc1O (centres undefined)	none
